One test relates to RPMI-8226. The experiment in a line: Cytotoxicity against human RPMI8226 cells after 48 hrs by MTT assay. In kind it is functional, cell-based. The note with it: RPMI-8226, 48 h. A digest of the protocol: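 MTT in RPMI-8226 cells: 1–2 × 10^4 cells per well in complete medium, exposed 48 h to a range of compound concentrations. MTT reduction to formazan read at 570 nm. Quadruplicate wells per group; OD given as % of DMSO-only control set at 100%. IC50 taken from the concentration series.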

A further test has as its system MM1.S. The experiment in a line: Cytotoxicity against human MM1S cells after 48 hrs by MTT assay. The test is classed as functional, cell-based. A digest of the protocol:
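MM1.S myeloma cells (DEPTOR-over-expressing) in 48 h MTT: 1–2 × 10^4 cells per well, graded compound concentrations, formazan at 570 nm. Quadruplicate wells; survival as % of DMSO control; IC50 derived from the concentration range.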

Here are results for 22 compounds from ChEMBL document CHEMBL4043223, “Structure-activity relationship study of small molecule inhibitors of the DEPTOR-mTOR interaction” (Bioorg Med Chem Lett, 2017).

Take `Fc1cccc(NN=C2C(Cl)=C(Cl)C(Cl)=C2Cl)c1`: the IC50 in the test on RPMI-8226 is 0.5 to 0.6 µM; with MM1.S, 1.5 µM.
The matching figures for `CC(C)(C)NN=C1C(Cl)=C(Cl)C(Cl)=C1Cl`: 3 to 5 µM and greater than 3 µM.
Taken in the same sequence, the figures for `CC(C)(C)OC(=O)NN=C1c2ccccc2-c2ccccc21` were greater than 5 µM and greater than 5 µM.
Taken in the same sequence, the figures for `NN=C(c1ccccc1)c1ccccc1` were greater than 5 µM and greater than 5 µM.
Take `NN=c1c2ccccc2oc2ccccc12`: the half-maximal inhibitory concentration (IC50) in the test with RPMI-8226 and in the test with MM1.S was greater than 5 µM in each case.
As for `Cc1cccc(NN=C2C(Cl)=C(Cl)C(Cl)=C2Cl)c1`, the half-inhibitory concentration (IC50) was 2 µM with RPMI-8226 and greater than 3 µM in the test with MM1.S.
The matching figures for `Fc1cccc(NN=C2c3ccccc3-c3ccccc32)c1`: greater than 5 µM and greater than 5 µM.
Consider `Fc1ccccc1NN=C1C(Cl)=C(Cl)C(Cl)=C1Cl`, for which the IC50 in the test with RPMI-8226 and in the test on MM1.S was greater than 3 µM in each case.
In the case of `ClC1=C(Cl)C(Cl)=C(Cl)C1=NN(c1ccccc1)c1ccccc1`, the IC50 with RPMI-8226 and with MM1.S was greater than 3 µM each time.
As for `NN=C1c2ccccc2-c2ccccc21`, the half-inhibitory concentration (IC50) in the test on RPMI-8226 is greater than 5 µM.
Consider `ClC1=C(Cl)C(Cl)=C(Cl)C1=NNc1ccccc1`, for which the IC50 with RPMI-8226 was 0.6 to 0.7 µM; in the test on MM1.S it was 2 µM.
With `C#CCOC(=O)NN=C1C(Cl)=C(Cl)C(Cl)=C1Cl`, inhibition in the test on RPMI-8226 was half-maximal at 0.8 µM (IC50).
As to `Cc1ccc(C(=O)N(N=C2C(Cl)=C(Cl)C(Cl)=C2Cl)C(=O)c2ccc(C)cc2)cc1`, the 50% inhibitory concentration (IC50) in the test with RPMI-8226 and with MM1.S was 0.5 µM in each case.
Turning to `COC1(OC)C(Cl)=C(Cl)C(Cl)=C1Cl`, the IC50 with RPMI-8226 is greater than 5 µM.
In the case of `O=C(c1ccccc1)N(N=C1C(Cl)=C(Cl)C(Cl)=C1Cl)C(=O)c1ccccc1`, the concentration for half-maximal inhibition (IC50) in the test with RPMI-8226 was determined as 0.8 µM; in the test with MM1.S it was 2 µM.
With `CN(C)N=C1C(Cl)=C(Cl)C(Cl)=C1Cl`, the IC50 with RPMI-8226 is 1.3 to 3 µM; in the test with MM1.S it was greater than 3 µM.
The matching figures for `ClC1=C(Cl)C(Cl)=C(Cl)C1=NNC1CCCCC1`: 3 to 5 µM and greater than 3 µM.
With `ON=C1C(Cl)=C(Cl)C(Cl)=C1Cl`, the half-maximal inhibitory concentration (IC50) with RPMI-8226 is greater than 5 µM.
The same measure, in the same setting: in the case of `C#CC(C)(C)OC(=O)NN=C1C(Cl)=C(Cl)C(Cl)=C1Cl` it was greater than 5 µM.
Still for that read-out and setting: the result for `CC(=O)NN=C1C(Cl)=C(Cl)C(Cl)=C1Cl` reads 1 µM.
Regarding `COc1cccc(NN=C2C(Cl)=C(Cl)C(Cl)=C2Cl)c1`, the 50% inhibitory concentration (IC50) in the test on RPMI-8226 and in the test on MM1.S was greater than 3 µM throughout.
Consider `ClC1=C(Cl)C(Cl)=C(Cl)C1=NNc1cc(Cl)cc(Cl)c1`, for which the figures for the half-inhibitory concentration (IC50) with RPMI-8226 and in the test with MM1.S were 0.8 µM and 2 µM, respectively.
